Tests used:
[1] = system: U-87 MG; test: Antiproliferative activity against human U-87 MG cells assessed as cell viability at 100 uM measured after 24 to 48 hrs by MTT assay relative to control; format: functional, U-87MG ATCC; details: time 24-48 hrs, read-out: Activity
In short: (§1)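 Cells seeded per well 24 h before treatment: HEK293 at 5.10^4, MCF7 at 4.10^4, U87MG at 10^5. Compounds were dissolved in DMSO (less than 1%) and diluted in DMEM, then incubated 24 and 48 h. Cells were washed with D-PBS and given MTT (from a 5 mg/mL stock) for 4 h, dissolved in DMSO, read at 540 nm. % viability = sample/control absorbance ×100. At least three independent experiments.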

[2] = system: U-87 MG; test: Antiproliferative activity against human U-87 MG cells assessed as cell viability at 10 uM measured after 24 to 48 hrs by MTT assay relative to control; format: functional, U-87MG ATCC; details: time 24-48 hrs, read-out: Activity; in short: as §1
[3] = system: U-87 MG; test: Antiproliferative activity against human U-87 MG cells assessed as cell viability at 5 uM measured after 24 to 48 hrs by MTT assay relative to control; format: functional, U-87MG ATCC; details: time 24-48 hrs, read-out: Activity; in short: as §1
[4] = system: U-87 MG; test: Antiproliferative activity against human U-87 MG cells assessed as cell viability at 50 uM measured after 24 to 48 hrs by MTT assay relative to control; format: functional, U-87MG ATCC; details: time 24-48 hrs, read-out: Activity; in short: as §1
[5] = system: HEK293; test: Cytotoxicity against HEK293 cells assessed as reduction in cell viability measured after 24 to 48 hrs by MTT assay; format: cell-based; details: Homo sapiens; in short: as §1
[6] = system: U-87 MG; test: Antiproliferative activity against human U-87 MG cells assessed as reduction in cell viability measured after 24 to 48 hrs by MTT assay; format: functional, cell-based, U-87MG ATCC; in short: as §1
[7] = system: MCF7; test: Antiproliferative activity against human MCF7 cells assessed as reduction in cell viability measured after 24 to 48 hrs by MTT assay; format: functional, cell-based; in short: as §1
[8] = target: T1, Adenosine receptor A1 (Homo sapiens) (UniProt P30542); test: Displacement of [3H]DPCPX from recombinant human A1 adenosine receptor expressed in CHO cell membranes at 1 uM measured after 60 mins by liquid scintillation counting method relative to control; details: Membrane
T1 sequence (whole entry): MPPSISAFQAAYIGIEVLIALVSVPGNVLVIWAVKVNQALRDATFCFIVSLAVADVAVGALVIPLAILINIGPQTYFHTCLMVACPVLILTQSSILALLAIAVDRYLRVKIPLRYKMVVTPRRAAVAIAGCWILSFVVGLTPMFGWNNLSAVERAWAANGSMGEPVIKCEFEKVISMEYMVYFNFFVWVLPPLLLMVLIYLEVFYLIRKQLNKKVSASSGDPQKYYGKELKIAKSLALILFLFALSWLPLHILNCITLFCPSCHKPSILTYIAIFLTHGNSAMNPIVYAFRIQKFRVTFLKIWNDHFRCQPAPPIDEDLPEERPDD
In short: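 Membranes from CHO cells expressing recombinant hA1 (40 μg/tube) were incubated with 2 nM [3H]DPCPX and test compound at 1 μM in 50 mM Tris-HCl (pH 7.4, 10 mM MgCl2) for 60 min at 25°C. Bound radioligand was separated by GF/B filtration and counted by liquid scintillation. Results are given as percent inhibition of specific binding.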

[9] = target: 3',5'-cyclic-AMP phosphodiesterase 4B (Homo sapiens, UniProt Q07343); test: Inhibition of recombinant human PDE4B using […] as substrate measured after 90 mins by colorimetric assay
Sequence of 3',5'-cyclic-AMP phosphodiesterase 4B (Q07343 whole entry): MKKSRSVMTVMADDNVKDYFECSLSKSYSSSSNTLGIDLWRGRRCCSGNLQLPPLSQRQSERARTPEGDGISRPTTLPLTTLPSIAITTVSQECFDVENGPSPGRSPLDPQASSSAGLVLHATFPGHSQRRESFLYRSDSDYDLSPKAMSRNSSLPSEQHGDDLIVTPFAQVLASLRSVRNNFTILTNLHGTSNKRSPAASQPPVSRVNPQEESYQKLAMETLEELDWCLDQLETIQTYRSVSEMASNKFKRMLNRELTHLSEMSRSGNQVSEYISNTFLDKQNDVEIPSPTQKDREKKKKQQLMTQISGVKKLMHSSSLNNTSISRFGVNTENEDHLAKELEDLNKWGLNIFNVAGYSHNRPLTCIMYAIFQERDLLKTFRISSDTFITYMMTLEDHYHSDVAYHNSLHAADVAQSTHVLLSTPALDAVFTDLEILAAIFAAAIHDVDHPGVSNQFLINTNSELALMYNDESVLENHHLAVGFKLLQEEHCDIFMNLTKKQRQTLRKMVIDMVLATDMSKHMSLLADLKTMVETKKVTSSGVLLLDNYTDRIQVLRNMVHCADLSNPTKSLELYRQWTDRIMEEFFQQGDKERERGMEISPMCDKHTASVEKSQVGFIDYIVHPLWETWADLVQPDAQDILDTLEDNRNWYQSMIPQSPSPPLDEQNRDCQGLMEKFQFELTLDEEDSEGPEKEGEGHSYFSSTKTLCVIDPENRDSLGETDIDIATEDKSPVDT
In short: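 Recombinant human PDE4 was incubated with 0.5 μM 5′-cGMP plus 5′-nucleotidase for 90 min at 30°C. The reaction was stopped with termination buffer for 20 min at room temperature, and released phosphate was read at OD 620 nm. IC50 was determined from 6 inhibitor concentrations. Compound stocks were in DMSO (less than 1%), with at least triplicate runs, mean ± SD.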

[10] = target: Adenosine receptor A2a (Homo sapiens) (UniProt P29274); test: Displacement of [3H]ZM241385 from recombinant human A2A adenosine receptor expressed in HEK293 cell membranes at 1 uM measured after 60 mins by liquid scintillation counting method relative to control; details: Membrane
Sequence of Adenosine receptor A2a (Homo sapiens) (P29274 whole entry): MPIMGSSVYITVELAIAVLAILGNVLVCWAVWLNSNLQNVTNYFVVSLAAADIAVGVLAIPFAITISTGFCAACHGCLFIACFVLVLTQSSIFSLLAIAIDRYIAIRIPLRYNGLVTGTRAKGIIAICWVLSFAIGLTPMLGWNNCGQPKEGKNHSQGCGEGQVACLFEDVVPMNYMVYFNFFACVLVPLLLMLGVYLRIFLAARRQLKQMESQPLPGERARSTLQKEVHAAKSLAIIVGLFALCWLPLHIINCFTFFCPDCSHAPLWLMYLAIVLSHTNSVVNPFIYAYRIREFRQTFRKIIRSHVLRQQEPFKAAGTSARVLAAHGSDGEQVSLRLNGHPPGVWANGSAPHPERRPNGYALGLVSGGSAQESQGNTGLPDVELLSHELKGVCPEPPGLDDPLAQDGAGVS
In short: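 HEK293 membranes expressing hA2A (20 μg/tube) were incubated with 15 nM [3H]ZM241385 and 1 μM test compound for 60 min at 25°C in 50 mM Tris-HCl, pH 7.4, 10 mM MgCl2. The reaction was stopped by GF/B filtration, followed by scintillation counting. Read-out was percent inhibition of specific binding.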

[11] = Cytotoxicity against HEK293 cells assessed as cell viability at 100 uM measured after 24 to 48 hrs by MTT assay relative to control; format: cell-based; details: human, HEK293 cells, time 24-48 hrs, read-out: Activity; in short: as §1

IC50 [6] [µM] | IC50 [7] [µM] | inhibition [8] [%] | IC50 [9] [µM] | inhibition [10] [%] | SMILES | viability at 100 µM [1] [%] | viability at 10 µM [2] [%] | viability at 5 µM [3] [%] | viability at 50 µM [4] [%] | IC50 [5] [µM] | viability at 100 µM [11] [%]
53 | – | – | – | – | Cc1nc(-c2ccc(Cl)cc2)sc1C(=O)CSc1nc(-c2ccc(Cl)cc2)c(C#N)c(=O)[nH]1 | 12.8 | 98.4 | 99 | 60 | 75.1 | –
12.5 | 24 | 2.5 | 17.1 | 8.5 | COc1ccc(-c2nc(C)c(C(=O)CSc3nc(-c4ccc(OC)c(OC)c4)c(C#N)c(=O)[nH]3)s2)cc1 | 5.39 | 57.6 | 81.2 | 22.2 | 23.3 | –
15.3 | – | – | – | – | COc1ccc(-c2nc(C)c(C(=O)CSc3nc(-c4cccc(OC)c4)c(C#N)c(=O)[nH]3)s2)cc1 | 12.4 | 66.7 | 71.3 | 43.2 | 95.4 | –
55.5 | – | – | – | – | Cc1nc(-c2ccc(Cl)cc2)sc1C(=O)CSc1nc(-c2ccc3c(c2)OCO3)c(C#N)c(=O)[nH]1 | 9.91 | 95 | 101 | 68.3 | 81.4 | –
40.1 | – | – | – | – | Cc1nc(-c2ccc(Cl)cc2)sc1C(=O)CSc1nc(-c2cccc(Cl)c2)c(C#N)c(=O)[nH]1 | 12.5 | 95.2 | 80.2 | 52.6 | 30.1 | –
35.5 | – | – | – | – | COc1ccc(-c2nc(SCC(=O)c3sc(-c4ccc(Cl)cc4)nc3C)[nH]c(=O)c2C#N)cc1 | 16.6 | 88.3 | 92.1 | 46.3 | – | > 50
83.9 | – | – | – | – | Cc1nc(-c2ccc(Cl)cc2)sc1C(=O)CSc1nc(-c2ccc(Cl)c(Cl)c2)c(C#N)c(=O)[nH]1 | 36.5 | 97.1 | 101 | 93.9 | 46.9 | –
65.3 | – | – | – | – | COc1ccc(-c2nc(C)c(C(=O)CSc3nc(-c4ccc5c(c4)OCO5)c(C#N)c(=O)[nH]3)s2)cc1 | 22.9 | 88.3 | 100 | 83.2 | – | > 50
43.4 | – | – | – | – | Cc1nc(-c2ccccc2)sc1C(=O)CSc1nc(-c2ccc(Cl)cc2)c(C#N)c(=O)[nH]1 | 22.5 | 85.2 | 90.9 | 63.4 | – | > 50
28.2 | – | – | – | – | Cc1nc(-c2ccccc2)sc1C(=O)CSc1nc(-c2cccc(Cl)c2)c(C#N)c(=O)[nH]1 | 10 | 83.7 | 86.9 | 50.6 | – | > 50
27.6 | – | – | – | – | Cc1nc(-c2ccc(Cl)cc2)sc1C(=O)CSc1nc(-c2ccccc2)c(C#N)c(=O)[nH]1 | 11.4 | 83.1 | 88.9 | 41.6 | – | > 50
57.2 | – | – | – | – | COc1ccc(-c2nc(C)c(C(=O)CSc3nc(-c4ccccc4)c(C#N)c(=O)[nH]3)s2)cc1 | 10.9 | 90.9 | 99 | 72.5 | – | > 50
56.6 | – | – | – | – | Cc1nc(-c2ccccc2)sc1C(=O)CSc1nc(-c2ccccc2)c(C#N)c(=O)[nH]1 | 9.23 | 87.5 | 92.1 | 77.5 | 93.5 | –

More lines, now with the values behind:

SMILES | IC50 [6] [µM] | IC50 [7] [µM] | inhibition [8] [%] | IC50 [9] [µM] | inhibition [10] [%] | viability at 100 µM [1] [%] | viability at 10 µM [2] [%] | viability at 5 µM [3] [%] | viability at 50 µM [4] [%] | IC50 [5] [µM] | viability at 100 µM [11] [%]
COc1ccc(-c2nc(SCC(=O)c3sc(-c4ccc(Cl)cc4)nc3C)nc(N)c2C#N)cc1 | 10.6 | 10.1 | 1.2 | 18.1 | – | 0.79 | 64.5 | 69.7 | 17.8 | – | > 50
CC(C)Cn1c(=O)n(C)c(=O)c2[nH]cnc21 [ISOBUTYLMETHYLXANTHINE] | – | – | – | 14.3 | – | – | – | – | – | – | –
Cc1nc(-c2ccccc2)sc1C(=O)CSc1nc(N)c(C#N)c(-c2ccccc2)n1 | 28.9 | 30.1 | 9.5 | > 100 | 6.5 | – | 93 | 103 | 26.3 | 46.7 | –
COc1ccc(-c2nc(C)c(C(=O)CSc3nc(-c4ccc(Cl)cc4)c(C#N)c(=O)[nH]3)s2)cc1 | 45.9 | – | – | – | – | 2.85 | 92.7 | 102 | 48 | 63 | –
COc1ccc(-c2nc(SCC(=O)c3sc(-c4ccc(Cl)cc4)nc3C)[nH]c(=O)c2C#N)cc1OC | 38.6 | – | – | – | – | 18.7 | 83.3 | 93.4 | 59.8 | – | > 50
COc1ccc(-c2nc(SCC(=O)c3sc(-c4ccccc4)nc3C)[nH]c(=O)c2C#N)cc1 | 48.4 | – | – | – | – | 1.08 | 90.4 | 97.3 | 52.1 | 76.2 | –
COc1cccc(-c2nc(SCC(=O)c3sc(-c4ccccc4)nc3C)[nH]c(=O)c2C#N)c1 | 59.7 | – | – | – | – | 21.8 | 90.2 | 99 | 80.3 | 90.2 | –
Cc1nc(-c2ccccc2)sc1C(=O)CSc1nc(-c2ccc3c(c2)OCO3)c(C#N)c(=O)[nH]1 | 33.7 | – | – | – | – | 18.7 | 84.2 | 93.4 | 42.6 | – | > 50
COc1cccc(-c2nc(SCC(=O)c3sc(-c4ccc(Cl)cc4)nc3C)[nH]c(=O)c2C#N)c1 | 41 | – | – | – | – | 8.54 | 89.7 | 96.6 | 47.6 | 77.9 | –
COc1ccc(-c2nc(C)c(C(=O)CSc3nc(-c4cccc(Cl)c4)c(C#N)c(=O)[nH]3)s2)cc1 | 78.9 | – | – | – | – | 40.6 | 90.6 | 95.7 | 83.4 | – | > 50
COc1ccc(-c2nc(C)c(C(=O)CSc3nc(-c4ccc(Cl)c(Cl)c4)c(C#N)c(=O)[nH]3)s2)cc1 | 68.5 | – | – | – | – | 31.1 | 88.6 | 101 | 78.4 | 45.6 | –
Cc1nc(-c2ccccc2)sc1C(=O)CSc1nc(-c2ccc(Cl)c(Cl)c2)c(C#N)c(=O)[nH]1 | 65 | – | – | – | – | 24.4 | 92.5 | 98.6 | 75.3 | 85.1 | –
Cc1nc(-c2ccccc2)sc1C(=O)CSc1nc(N)c(C#N)c(-c2ccc(Cl)cc2)n1 | 10.8 | 20.2 | – | 32.3 | -9.9 | 17.1 | 58.8 | 62.9 | 44.3 | – | > 50
COc1ccc(-c2nc(C)c(C(=O)CSc3nc(-c4ccc(OC)cc4)c(C#N)c(=O)[nH]3)s2)cc1 | 25.3 | – | – | – | – | 11.5 | 80.3 | 97 | 32.6 | – | > 50
